This passage reports inhibition and IC50 results from ChEMBL document CHEMBL1268829, “Design, synthesis and activity of benzothiazole-based inhibitors of NO production in LPS-activated macrophages” (Bioorg Med Chem Lett, 2010).

Molecules are shown by their SMILES. The source made the active and inactive calls. The rule behind the calls is not given here.

Assay [1] concerns RAW264.7. Put plainly: Inhibition of LPS-induced nitric oxide production in mouse RAW264.7 cells at 20 uM after 20 hrs by Griess method. The settings on record: RAW264.7, 20 h. It counts as functional. The gist of the method: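 Cells plated at 1 × 10⁵ cells/mL in 10% FBS-DMEM for 24 h, then given 1% FBS medium with compound at 20 μM plus LPS (1 μg/mL) for 20 h. Supernatant nitrite read by Griess reagent at 570 nm against a sodium nitrite standard. Percent inhibition relative to LPS control, n = 3.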

The test system of assay [2] is RAW264.7. As to the kind of experiment: Inhibition of LPS-induced nitric oxide production in mouse RAW264.7 cells after 20 hrs by Griess method. It counts as functional, cell-based. As to conditions: RAW264.7, 20 h. The gist of the method: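 Cells plated at 1 × 10⁵ cells/mL in 10% FBS-DMEM for 24 h, then switched to 1% FBS medium. Incubated 20 h with LPS (1 μg/mL) with or without compound. Supernatant nitrite read with Griess reagent, 10 min at room temperature, absorbance 570 nm, against a sodium nitrite standard. IC₅₀ from dose–response curve.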

Assay [3] has as its system RAW264.7. As to the kind of experiment: Inhibition of LPS-induced iNOS expression in mouse RAW264.7 cells at 20 uM treated for 20 hrs during LPS activation by Western blot. Format: functional, cell-based. The gist of the method: (§1)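 RAW 264.7 cells given compound (20 μM) during 20 h LPS (1 μg/mL) activation, then washed and lysed. 20 μg lysate protein run on 8% SDS-PAGE and blotted to PVDF. Probed for iNOS, COX-2 and actin, with ECL detection.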

The test system of assay [4] is RAW264.7. As to the kind of experiment: Inhibition of LPS-induced COX2 expression in mouse RAW264.7 cells at 20 uM treated for 20 hrs during LPS activation by Western blot. It counts as functional, cell-based. The essentials:
as §1

In assay [5] the test system is RAW264.7. Put plainly: Inhibition of LPS-induced iNOS mRNA expression in mouse RAW264.7 cells at 20 uM pretreated for 6 hrs before LPS challenge by RT-PCR. Format: functional, cell-based.
For assay [6], the system named is RAW264.7. As to the kind of experiment: Inhibition of LPS-induced COX2 mRNA expression in mouse RAW264.7 cells at 20 uM pretreated for 6 hrs before LPS challenge by RT-PCR. Format: functional, cell-based.
Assay [7] deals with RAW264.7. Put plainly: Inhibition of LPS-induced iNOS mRNA expression in mouse RAW264.7 cells at 20 uM treated after LPS challenge by RT-PCR. It counts as functional, cell-based. The essentials:
(§2)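 Cells at 1.8 × 10⁶ per 60 mm dish stimulated 6 h with LPS (1 μg/mL) with or without compound (20 μM). Total RNA taken for RT-PCR of iNOS, COX-2 and β-actin: 25 cycles of 94 °C, 55 °C and 72 °C, 30 s each. Products resolved on 2% agarose.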

Assay [8] concerns RAW264.7. As to the kind of experiment: Inhibition of LPS-induced COX2 mRNA expression in mouse RAW264.7 cells at 20 uM treated after LPS challenge by RT-PCR. It counts as functional, cell-based. The essentials:
as §2

Assay [9] deals with RAW264.7. As to the kind of experiment: Inhibition of I-kappaB-alpha degradation in LPS-induced mouse RAW264.7 cells at 20 uM pretreated for 30 mins before LPS challenge for 30 mins by Western blotting. It counts as cell-based. The essentials:
(§3)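 Cells pretreated 30 min with compound at 20 μM, then LPS (1 μg/mL) for 30 min. Cytoplasmic IκB-α and nuclear p65 measured by Western blot. Levels normalized to PARP.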

For assay [10], the system named is RAW264.7. As to the kind of experiment: Inhibition of sNFkappaB nuclear translocation in LPS-induced mouse RAW264.7 cells at 20 uM pretreated for 30 mins before LPS challenge for 30 mins by Western blotting. It counts as cell-based. The gist of the method:
as §3

In the assay on RAW264.7 [1], `COc1ccc(CCC(=O)Nc2ccccc2COc2cccc3scnc23)cc1OC` showed an inhibition at 20 µM of 11.6%.
Still for that read-out and setting: the result for `Nc1cccc(COc2cccc3scnc23)c1` reads 32.9%; that for `Nc1ccccc1COc1cccc2scnc12`, 15.2%.
As to `COc1ccc(/C=C/C(=O)N(Cc2ccccc2)c2ccccc2COc2cccc3scnc23)cc1OC`, in the assay on RAW264.7 [1], 20 µM produced 39.8% inhibition. This molecule showed an IC50 in the assay with RAW264.7 [2] of 20.9 µM. The inhibition entry in the assay with RAW264.7 [3], in the assay on RAW264.7 [4], in the assay on RAW264.7 [5], in the assay on RAW264.7 [6], in the assay with RAW264.7 [9] and in the assay on RAW264.7 [10] was “Active” each time. The inhibition result in the assay on RAW264.7 [7] and in the assay on RAW264.7 [8] was “inactive” each time.
On to `COc1ccc2[nH]cc(CC(=O)Nc3cccc(COc4cccc5scnc45)c3)c2c1`, for which the inhibition at 20 µM with RAW264.7 [1] came out at 75.9%. The same molecule returned an IC50 with RAW264.7 [2] of 4.2 µM. For the same molecule, the inhibition entry in the assay on RAW264.7 [3], in the assay with RAW264.7 [4], in the assay on RAW264.7 [5], with RAW264.7 [6], with RAW264.7 [9] and in the assay on RAW264.7 [10] was “Active” each time. The inhibition entry with RAW264.7 [7] and in the assay with RAW264.7 [8] was “inactive” throughout.
The molecule `COc1cccc2scnc12` showed an inhibition at 20 µM in the assay on RAW264.7 [1] of 18.6%.
For `O=C(Cc1ccc2c(c1)OCO2)N(Cc1ccccc1)c1ccccc1COc1cccc2scnc12`, in the assay on RAW264.7 [1], the inhibition at 20 µM amounted to 54.9%. This molecule had an IC50 in the assay with RAW264.7 [2] of 21.2 µM.
Take `COc1ccc(/C=C/C(=O)Nc2ccccc2COc2cccc3scnc23)cc1OC`: the inhibition at 20 µM with RAW264.7 [1] was found to be 44.7%.
Same read-out and setting: the result for `Cc1ccc(COc2cccc3scnc23)cc1` reads 10.4%.
Turning to `c1ccc(CNc2ccccc2COc2cccc3scnc23)cc1`, the inhibition at 20 µM in the assay with RAW264.7 [1] came out at 55.8%. In addition, the IC50 in the assay with RAW264.7 [2] was 17.2 µM. Besides, the inhibition result in the assay with RAW264.7 [3], in the assay with RAW264.7 [4], with RAW264.7 [5], in the assay with RAW264.7 [6], with RAW264.7 [9] and in the assay with RAW264.7 [10] was “Active” throughout. The inhibition entry in the assay on RAW264.7 [7] and with RAW264.7 [8] was “inactive” throughout.
On to `CS(=O)(=O)Nc1ccccc1COc1cccc2scnc12`, for which the inhibition at 20 µM with RAW264.7 [1] was 0.4%.
In the assay on RAW264.7 [1], `Oc1cccc2scnc12` gave an inhibition at 20 µM of 8.6%.
Still for that read-out and setting: the value for `Cc1ccc(COc2cccc3sc(N)nc23)cc1` was 14.4%.
Same read-out and setting: the value for `Nc1nc2c(O)cccc2s1` was 11.4%.
Take `c1ccc(COc2cccc3scnc23)cc1`: in the assay with RAW264.7 [1], the inhibition at 20 µM is 12.3%.
Still for that read-out and setting: the value for `COc1ccc2[nH]cc(CC(=O)Nc3ccccc3COc3cccc4scnc34)c2c1` was 36.4%.
In the case of `O=C(Cc1ccc2c(c1)OCO2)Nc1cccc(COc2cccc3scnc23)c1`, 20 µM produced 58.9% inhibition in the assay on RAW264.7 [1]. Further, in the assay with RAW264.7 [2], the IC50 is 23.6 µM.
`CC(=O)Nc1ccccc1COc1cccc2scnc12` yielded an inhibition at 20 µM in the assay with RAW264.7 [1] of 3.7%.
As for `O=C(Cc1ccc2c(c1)OCO2)Nc1ccccc1COc1cccc2scnc12`, at 20 µM the inhibition with RAW264.7 [1] was 32.5%. Also, it took 72.3 µM to reach half-maximal inhibition with RAW264.7 [2] (IC50).
